From ChEMBL document CHEMBL1128731, “Furanfurin and thiophenfurin: two novel tiazofurin analogues. Synthesis, structure, antitumor activity, and interactions with inosine monophosphate dehydrogenase” (J Med Chem, 1995)

Assays:
[1] = IC90 ratio against bone marrow samples to HL-60; assay type: functional
Procedure, shortened: (§1)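 Antiproliferative assay scoring [125I]-5-iodo-2'-deoxyuridine incorporation into DNA after 72 h drug–cell contact. Run on normal human bone marrow from five donors and in three assays on HL-60. Ratio is antilog(mean log IC50 or IC90) on bone marrow over the same on HL-60. Range limits are antilog(mean log IC50 ± 2SD).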

K562 [2] = assay: Compound was tested for its effect on ADP ribonucleotide levels of K562 cell at 50 uM concentration; assay type: functional, Homo sapiens
Procedure, shortened: (§2)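 K562 cells (1×10^7) were treated with saline or agent for 2 h at 37 °C, harvested by centrifugation and washed with cold saline. They were extracted with cold 10% trichloroacetic acid, neutralized with 0.5 M tri-n-octylamine in freon, and analyzed by HPLC. Levels are in nmol/g and expressed as % of saline control. Significance was set at p < 0.05.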

[3] = IC50 ratio against bone marrow samples to HL-60; assay type: functional; procedure, shortened: as §1
HL-60 [4] = assay: (§3) Inhibitory concentration range against human HL-60 cell line; assay type: functional; procedure, shortened: as §1
K562 [5] = assay: Compound was tested for its effect on GMP ribonucleotide levels of K562 cell at 50 uM concentration; assay type: functional, Homo sapiens; procedure, shortened: as §2
K562 [6] = assay: Compound was tested for its effect on UTP ribonucleotide levels of K562 cell at 100 uM concentration; assay type: functional, Homo sapiens; procedure, shortened: as §2
K562 [7] = assay: Compound was tested for its effect on CDP ribonucleotide levels of K562 cell at 50 uM concentration; assay type: functional, Homo sapiens; procedure, shortened: as §2
K562 [8] = assay: Compound was tested for its effect on GDP ribonucleotide levels of K562 cell at 100 uM concentration; assay type: functional, Homo sapiens; procedure, shortened: as §2
K562 [9] = assay: Compound was tested for its effect on NAD ribonucleotide levels of K562 cell at 50 uM concentration; assay type: functional, Homo sapiens; procedure, shortened: as §2
K562 [10] = assay: Inhibitory concentration against K562 human myelogenous leukemia cell line; assay type: functional, cell-based
Procedure, shortened: (§4)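 Cells in log phase plated with a range of drug concentrations (B16 5×10^3 cells/well; P388, L1210, LLC 10^4 cells/well; HL-60, K562, LoVo 2.5×10^5 cells/well). Growth read by modified MTT after 72 h drug contact at 37 °C. IC50 taken as the concentration reducing optical absorption by 50%, from Chou regression analysis. Maximum concentration tested 200 μM.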

K562 [11] = assay: Compound was tested for its effect on IMPDH activity against K562 cells at 50 uM concentration; assay type: functional, Homo sapiens
Procedure, shortened: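 Log-phase K562 cells (1×10^6/mL) were exposed to saline or agent for 2 h at 37 °C, washed and lysed (Tris-HCl pH 7.4, NaCl, MgCl2, 0.5% NP-40, aprotinin). The cleared supernatant was incubated 30 min at 37 °C with 286 μM [2,8-3H]IMP and 1 mM NAD. Tritium release was counted by scintillation. Activity is nmol XMP/h/mg protein, also given as % of control.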

Homo sapiens [12] = species on record: Homo sapiens; assay: (§5) Inhibitory concentration range against human bone marrow; assay type: functional; procedure, shortened: as §1
K562 [13] = assay: Formation of NAD analogue by compound at 50 uM concentration against human myelogenous leukemia K562; assay type: functional
Procedure, shortened: (§6)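 K562 cells (1×10^7/10 mL) were labeled with 185 nM [2,8-3H]adenosine for 1 h at 37 °C, then given saline or analogue for 2 h. Cells were pelleted, washed with PBS and extracted in cold 10% trichloroacetic acid. Extracts were neutralized with 0.5 M tri-n-octylamine in freon and run on SAX HPLC with ammonium phosphate buffer. Results are pmol NAD analogue per 10^9 cells.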

K562 [14] = assay: Compound was tested for its effect on GTP ribonucleotide levels of K562 cell at 100 uM concentration; assay type: functional, Homo sapiens; procedure, shortened: as §2
K562 [15] = assay: Compound was tested for its effect on UMP ribonucleotide levels of K562 cell at 50 uM concentration; assay type: functional, Homo sapiens; procedure, shortened: as §2
Mus musculus [16] = assay: Compound was tested for ratio of survival time of treated to control mice x100 at 25 mg/kg dose; assay type: functional
Procedure, shortened: (§7)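 Female BD2F1 mice (8 weeks old, 20–22 g), eight per group, injected ip with 10^5 L1210 leukemia cells on day 0. Starting 24 h later, drug dissolved in 0.9% NaCl given ip once daily for 9 consecutive days. % T/C = survival time of treated/control mice × 100. Body weight change tracked from start to end of treatment.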

K562 [17] = assay: Compound was tested for its effect on GTP ribonucleotide levels of K562 cell at 50 uM concentration; assay type: functional, Homo sapiens; procedure, shortened: as §2
HL-60 [18] = assay: as §3; assay type: functional, cell-based; procedure, shortened: as §1
K562 [19] = assay: Compound was tested for its effect on IMP ribonucleotide levels of K562 cell at 100 uM concentration; assay type: functional, Homo sapiens; procedure, shortened: as §2
K562 [20] = assay: Compound was tested for its effect on CTP ribonucleotide levels of K562 cell at 100 uM concentration; assay type: functional, Homo sapiens; procedure, shortened: as §2
[21] = system: Lewis lung carcinoma cell line; assay: Inhibitory concentration against LLC Lewis lung carcinoma; assay type: functional, cell-based; conditions: Mus musculus; procedure, shortened: as §4
K562 [22] = assay: Compound was tested for its effect on ATP ribonucleotide levels of K562 cell at 50 uM concentration; assay type: functional, Homo sapiens; procedure, shortened: as §2
K562 [23] = assay: Compound was tested for its effect on UDP ribonucleotide levels of K562 cell at 50 uM concentration; assay type: functional, Homo sapiens; procedure, shortened: as §2
K562 [24] = assay: Compound was tested for its effect on ADP ribonucleotide levels of K562 cell at 100 uM concentration; assay type: functional, Homo sapiens; procedure, shortened: as §2
K562 [25] = assay: Compound was tested for its effect on UMP ribonucleotide levels of K562 cell at 100 uM concentration; assay type: functional, Homo sapiens; procedure, shortened: as §2
Mus musculus [26] = assay: Average weight change of mice from onset to termination of drug treatment at 400 mg/kg dose; assay type: functional
Procedure, shortened: (§8)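 Female BD2F1 mice (8 weeks, 20–22 g), eight per group, injected ip with 10^5 L1210 cells on day 0. From 24 h later, drug in 0.9% NaCl was given ip once daily for 9 days. Body weight change was averaged from onset to termination of treatment. Early deaths from toxicity were recorded.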

K562 [27] = assay: Compound was tested for its effect on UDP ribonucleotide levels of K562 cell at 100 uM concentration; assay type: functional, Homo sapiens; procedure, shortened: as §2
K562 [28] = assay: Compound was tested for its effect on ATP ribonucleotide levels of K562 cell at 100 uM concentration; assay type: functional, Homo sapiens; procedure, shortened: as §2
HL-60 [29] = assay: Inhibitory concentration against HL-60 human promyelocytic leukemia; assay type: functional, cell-based; procedure, shortened: as §4
K562 [30] = assay: Compound was tested for its effect on GDP ribonucleotide levels of K562 cell at 50u; assay type: functional, Homo sapiens; procedure, shortened: as §2
K562 [31] = assay: Formation of NAD analogue by compound at 100 uM concentration against human myelogenous leukemia K562; assay type: functional; procedure, shortened: as §6
K562 [32] = assay: Compound was tested for its effect on NAD ribonucleotide levels of K562 cell at 100 uM concentration; assay type: functional, Homo sapiens; procedure, shortened: as §2
K562 [33] = assay: compound was tested for its effect on IMPDH activity against K562 cells at 50 uM concentration; assay type: functional, Homo sapiens
Procedure, shortened: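 K562 cells (1×10^6/mL, log phase) exposed 2 h at 37 °C to 10, 50 or 100 μM drug, or to saline. Cells washed and lysed in Tris-HCl pH 7.4/NaCl/MgCl2/NP-40/aprotinin, and the 13000g supernatant used as enzyme. Enzyme incubated 30 min at 37 °C with 286 μM [2,8-3H]IMP and 1 mM NAD. Tritium release counted; activity in nmol XMP/h/mg protein, as % of saline control.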

P388 = assay: Inhibitory concentration against P388 murine lymphocytic leukemia cell lines; assay type: functional, cell-based; conditions: Mus musculus; procedure, shortened: as §4
K562 [34] = assay: Compound was tested for its effect on CTP ribonucleotide levels of K562 cell at 50 uM concentration; assay type: functional, Homo sapiens; procedure, shortened: as §2
Mus musculus [35] = assay: Average weight change of mice from onset to termination of drug treatment at 25 mg/kg dose; assay type: functional; procedure, shortened: as §8
K562 [36] = assay: Compound was tested for its effect on CDP ribonucleotide levels of K562 cell at 100 uM concentration; assay type: functional, Homo sapiens; procedure, shortened: as §2
LoVo = assay: Inhibitory concentration against LoVo human colon adenocarcinoma cell lines; assay type: functional, cell-based; procedure, shortened: as §4
[37] = Ratio of IC50 against HL-60; assay type: functional; procedure, shortened: as §1
K562 [38] = assay: Compound was tested for its effect on IMP ribonucleotide levels of K562 cell at 50 uM concentration; assay type: functional, Homo sapiens; procedure, shortened: as §2
K562 [39] = assay: Compound was tested for its effect on AMP ribonucleotide levels of K562 cell at 100 uM concentration; assay type: functional, Homo sapiens; procedure, shortened: as §2
Mus musculus [40] = assay: Compound was tested for ratio of survival time of treated to control mice x100 at 400 mg/kg dose; assay type: functional; procedure, shortened: as §7
L1210 = assay: Inhibitory concentration against L1210 murine lymphocytic leukemia; assay type: functional, cell-based; conditions: Mus musculus; procedure, shortened: as §4
Homo sapiens [41] = species on record: Homo sapiens; assay: as §5; assay type: functional, organism-based; procedure, shortened: as §1
K562 [42] = assay: Compound was tested for its effect on AMP ribonucleotide levels of K562 cell at 50 uM concentration; assay type: functional, Homo sapiens; procedure, shortened: as §2
K562 [43] = assay: Compound was tested for its effect on UTP ribonucleotide levels of K562 cell at 50 uM concentration; assay type: functional, Homo sapiens; procedure, shortened: as §2
K562 [44] = assay: Compound was tested for its effect on GMP ribonucleotide levels of K562 cell at 100 uM concentration; assay type: functional, Homo sapiens; procedure, shortened: as §2

NC(=O)c1csc([C@@H]2O[C@H](CO)[C@@H](O)[C@H]2O)n1 [TIAZOFURIN]
Ratio [1]: >6
Control (K562 [2]): 103%
Ratio [3]: 7.3
IC90 (HL-60 [4]): 7.6 µM
Control (K562 [5]): 62%
Control (K562 [6]): 90%
Control (K562 [7]): 104%
Control (K562 [8]): 63%
Control (K562 [9]): 98%
IC50 (K562 [10]): 4.5 µM
Activity (K562 [11]): 1.82
IC90 (Homo sapiens [12]): >128 µM
Formation (K562 [13]): 186 pmol/10^9 cells
Control (K562 [14]): 54%
Control (K562 [15]): 113%
T/C (Mus musculus [16]): 177%
Control (K562 [17]): 64%
IC50 (HL-60 [18]): 2500 nM
Control (K562 [19]): 578%
Control (K562 [20]): 32%
IC50 [21]: 1500 nM
Control (K562 [22]): 101%
Control (K562 [23]): 120%
Control (K562 [24]): 99%
Control (K562 [25]): 96%
Change (Mus musculus [26]): -13.1%
Control (K562 [27]): 116%
Control (K562 [28]): 91%
IC50 (HL-60 [29]): 8.7 µM
Control (K562 [30]): 82%
Formation (K562 [31]): 310 pmol/10^9 cells
Control (K562 [32]): 84%
Control (K562 [33]): 37%
IC50 (P388): 2200 nM
Control (K562 [34]): 92%
Change (Mus musculus [35]): -4.3%
Control (K562 [36]): 85%
IC50 (LoVo): > 128 µM
Ratio [37]: 1.9
Control (K562 [38]): 544%
Control (K562 [39]): 103%
T/C (Mus musculus [40]): 260%
IC50 (L1210): 7.4 µM
IC50 (Homo sapiens [41]): 10.4 µM
Control (K562 [42]): 100%
Control (K562 [43]): 115%
Control (K562 [44]): 55%
